Experimental findings from ChEMBL document CHEMBL4431326, “Tumor Targeting with Novel 6-Substituted Pyrrolo [2,3-d] Pyrimidine Antifolates with Heteroatom Bridge Substitutions via Cellular Uptake by Folate Receptor α and the Proton-Coupled Folate Transporter and Inhibition of de Novo Purine Nucleotide Biosynthesis” (J Med Chem, 2016) are described below.

A short description of data set [1]: Cytotoxicity in RFC-null Chinese hamster R2 cells assessed as reduction in cell viability measured after 96 hrs by Cell-Titer Blue fluorescence analysis. The class given is cell-based. As to conditions: Cricetulus griseus, R2, 96 h.
Data set [2] is described as follows: Cytotoxicity in PCFT-null Chinese hamster R2 cells assessed as reduction in cell viability measured after 96 hrs by Cell-Titer Blue fluorescence analysis. The data set is classed as cell-based. As to conditions: Cricetulus griseus, R2, 96 h.
For data set [3], the target named is T1, Trifunctional purine biosynthetic protein adenosine-3 (Homo sapiens, UniProt P22102).
T1 sequence (P22102 whole entry): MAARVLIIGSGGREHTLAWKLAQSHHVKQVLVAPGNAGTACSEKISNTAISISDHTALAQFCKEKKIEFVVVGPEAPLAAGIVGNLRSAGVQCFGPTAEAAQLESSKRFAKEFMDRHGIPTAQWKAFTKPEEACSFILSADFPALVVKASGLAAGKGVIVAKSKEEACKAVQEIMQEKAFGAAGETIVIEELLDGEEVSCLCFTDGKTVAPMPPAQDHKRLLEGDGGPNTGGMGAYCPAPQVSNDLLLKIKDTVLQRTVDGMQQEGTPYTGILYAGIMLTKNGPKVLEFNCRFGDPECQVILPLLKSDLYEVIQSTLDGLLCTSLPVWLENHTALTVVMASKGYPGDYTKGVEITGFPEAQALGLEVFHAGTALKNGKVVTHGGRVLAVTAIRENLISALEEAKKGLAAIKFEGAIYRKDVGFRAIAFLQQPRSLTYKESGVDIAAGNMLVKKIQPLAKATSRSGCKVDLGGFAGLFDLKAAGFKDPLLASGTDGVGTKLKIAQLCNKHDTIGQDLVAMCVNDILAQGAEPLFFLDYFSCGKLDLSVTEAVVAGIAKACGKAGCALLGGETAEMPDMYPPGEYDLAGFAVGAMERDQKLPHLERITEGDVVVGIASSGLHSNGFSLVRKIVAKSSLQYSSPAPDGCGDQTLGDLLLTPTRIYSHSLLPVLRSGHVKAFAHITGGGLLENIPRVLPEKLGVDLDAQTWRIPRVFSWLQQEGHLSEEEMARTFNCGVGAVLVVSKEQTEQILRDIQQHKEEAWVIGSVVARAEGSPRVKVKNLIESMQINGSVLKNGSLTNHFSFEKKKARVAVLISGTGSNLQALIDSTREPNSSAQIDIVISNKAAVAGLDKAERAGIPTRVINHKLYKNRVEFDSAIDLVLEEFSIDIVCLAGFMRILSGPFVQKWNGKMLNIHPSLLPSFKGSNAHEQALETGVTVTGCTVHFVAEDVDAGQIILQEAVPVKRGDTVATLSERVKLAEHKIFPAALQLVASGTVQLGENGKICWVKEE
Description: Inhibition of recombinant N-terminal 6His-tagged human GARFTase assessed as formation of 5,8-dideazafolate from 10-formyl-5,8-dideazafolic acid measured at every 15 seconds over 20 min by spectrophotometric analysis.

In data set [4] the target is T1, Trifunctional purine biosynthetic protein adenosine-3. Kind of data set: Inhibition of GARFTase in human KB cells expressing RFC/FR-alpha/PCFT assessed as decrease in incorporation of [14C(U)]-glycine into [14C]formyl GAR incubated for 1 hr followed by addition of [14C(U)]-glycine measured after 16 hrs in presence of azaserine. The class given is cell-based.
Data set [5] addresses Bifunctional purine biosynthesis protein ATIC (Homo sapiens) (UniProt P31939). Kind of data set: Inhibition of AICARFTase in human KB cells expressing RFC/FR-alpha/PCFT assessed as cell growth inhibition measured after 96 hrs in presence of 320 uM AICA by Cell-Titer Blue fluorescence analysis. The data set is classed as cell-based.
The target in data set [6] is T2, Proton-coupled folate transporter (Homo sapiens, UniProt Q96NT5).
T2 sequence (Q96NT5 whole entry): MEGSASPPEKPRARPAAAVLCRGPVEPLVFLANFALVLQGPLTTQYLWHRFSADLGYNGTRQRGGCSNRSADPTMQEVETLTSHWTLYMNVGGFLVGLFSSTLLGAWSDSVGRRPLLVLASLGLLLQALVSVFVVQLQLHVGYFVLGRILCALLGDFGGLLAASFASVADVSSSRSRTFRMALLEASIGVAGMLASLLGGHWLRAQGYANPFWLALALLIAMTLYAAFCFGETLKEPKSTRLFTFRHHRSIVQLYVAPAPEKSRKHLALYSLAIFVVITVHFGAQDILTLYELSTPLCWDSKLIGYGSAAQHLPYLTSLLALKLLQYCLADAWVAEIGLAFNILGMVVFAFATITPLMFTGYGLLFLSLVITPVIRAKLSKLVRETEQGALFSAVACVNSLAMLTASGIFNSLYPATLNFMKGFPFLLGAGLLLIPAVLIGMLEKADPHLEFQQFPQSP
Description: Inhibition of [3H]MTX uptake at human PCFT expressed in Chinese hamster R2/PCFT4 cells at pH 5.5 measured after 5 mins by Dixon plot analysis. The class given is cell-based.

Data set [7] is described as follows: Toxicity in folate-deficient diet fed SCID mouse xenografted with human IGROV1 cells assessed as body weight loss at 96 and 150 mg/kg, iv administered […] post 2 days of tumor implantation measured during compound treatment. Conditions: in vivo, 48 h. The data set is classed as organism-based. An outline of the steps: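 Female NCR SCID mice (11 weeks old, ~20 g) are fed a folate-deficient diet from 14 days before implant. IGROV1 fragments (30–60 mg) are trocar-implanted subcutaneously in both flanks, and mice are randomised at 5/group. Tail-vein dosing starts on day 2: 28 mg/kg/inj Q3dx5, or 96 or 150 mg/kg/inj Q3dx4. Vehicle is 5% ethanol, 1% Tween-80, 0.5% NaHCO3 in water at pH 6.5. Caliper tumor mass is (a×b²)/2, T/C is taken when controls reach 700–1200 mg, and weights are recorded daily.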
(A xenograft is tissue or cells of one species grown in another, often human tumour cells in immunodeficient mice.)

Active and inactive are the calls of the source. No cut-off for these calls is given here.

In general, IC50 refers to the concentration needed to halve the response being measured. As a reminder, the Ki is a dissociation constant, usually derived from enzyme kinetics or from competition with a known ligand.

Chain of Bifunctional purine biosynthesis protein ATIC (Homo sapiens) (P31939 whole entry, looked up): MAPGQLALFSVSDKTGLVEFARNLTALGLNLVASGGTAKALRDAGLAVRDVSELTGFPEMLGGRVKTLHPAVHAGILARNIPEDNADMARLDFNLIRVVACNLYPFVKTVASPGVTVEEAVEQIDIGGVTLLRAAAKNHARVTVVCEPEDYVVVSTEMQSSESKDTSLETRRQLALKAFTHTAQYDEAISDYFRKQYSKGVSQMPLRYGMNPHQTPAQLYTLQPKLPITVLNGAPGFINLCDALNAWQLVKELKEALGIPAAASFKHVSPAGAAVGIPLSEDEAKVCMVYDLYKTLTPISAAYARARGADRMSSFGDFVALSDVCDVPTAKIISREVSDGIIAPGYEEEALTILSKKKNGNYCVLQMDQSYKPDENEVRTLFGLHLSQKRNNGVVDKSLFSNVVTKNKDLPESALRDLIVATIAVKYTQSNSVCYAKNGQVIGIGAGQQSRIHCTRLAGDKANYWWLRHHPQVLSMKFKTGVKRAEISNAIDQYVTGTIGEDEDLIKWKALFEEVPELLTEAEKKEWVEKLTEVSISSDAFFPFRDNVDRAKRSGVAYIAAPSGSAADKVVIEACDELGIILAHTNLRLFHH

On to `Nc1nc2[nH]c(CCNc3ccc(C(=O)N[C@@H](CCC(=O)O)C(=O)O)cc3)cc2c(=O)[nH]1`, for which the figures for the IC50 in data set [1], in data set [2] and in data set [4] were > 1000 nM, > 1000 nM and 2.64 nM, respectively. The Ki turned out to be 59 nM in data set [3] and 850 nM in data set [6]. The inhibition entry in data set [5] was “Active”. Also, the Activity in data set [7] was 17 to 17.3%.
